Test results from ChEMBL document CHEMBL3526002, “Tissue distribution and identification of radioactivity components at elimination phase after oral administration of [¹⁴C]CS-1036, an α-amylase inhibitor, to rats” (Drug Metab Dispos, 2013).

How the values were obtained:
Conditions in all cases: in vivo; call rule not given here
[1] = tested on: Stomach; assay: Drug uptake in albino F344/DuCrlCrlj rat stomach assessed as ng equivalent of CS-1036 at 5 mg/kg, po after 24 hrs by liquid scintillation counting; assay type: ADME, organism-based; parameters: dose 5 mg/kg, dosed compound name [14C]CS-1036, route oral
[2] = tested on: Large intestine; assay: Drug uptake in albino F344/DuCrlCrlj rat large intestine assessed as ng equivalent of CS-1036 at 5 mg/kg, po after 24 hrs by liquid scintillation counting; assay type: ADME, organism-based; parameters: dose 5 mg/kg, dosed compound name [14C]CS-1036, route oral
[3] = tested on: Kidney; assay: Drug uptake in albino F344/DuCrlCrlj rat kidney at 5 mg/kg, po after 4 hrs by liquid scintillation counting; assay type: ADME, organism-based; parameters: dose 5 mg/kg, dosed compound name [14C]CS-1036, route oral
[4] = tested on: Aorta; assay: Drug uptake in albino F344/DuCrlCrlj rat aorta at 5 mg/kg, po after 4 hrs by liquid scintillation counting; assay type: ADME, organism-based; parameters: dose 5 mg/kg, dosed compound name [14C]CS-1036, route oral
[5] = tested on: Thymus; assay: Drug uptake in albino F344/DuCrlCrlj rat thymus at 5 mg/kg, po after 8 hrs by liquid scintillation counting; assay type: ADME, organism-based; parameters: dose 5 mg/kg, dosed compound name [14C]CS-1036, route oral
[6] = tested on: Adrenal gland; assay: Drug uptake in albino F344/DuCrlCrlj rat adrenal gland at 5 mg/kg, po after 8 hrs by liquid scintillation counting; assay type: ADME, organism-based; parameters: dose 5 mg/kg, dosed compound name [14C]CS-1036, route oral
[7] = tested on: Plasma; assay: Drug uptake in albino F344/DuCrlCrlj rat plasma assessed as ng equivalent of CS-1036 at 5 mg/kg, po after 1 hr by liquid scintillation counting; assay type: ADME, organism-based; parameters: dose 5 mg/kg, dosed compound name [14C]CS-1036, route oral
[8] = tested on: Blood; assay: Drug uptake in albino F344/DuCrlCrlj rat blood assessed as ng equivalent of CS-1036 at 5 mg/kg, po after 1 hr by liquid scintillation counting; assay type: ADME, organism-based; parameters: dose 5 mg/kg, dosed compound name [14C]CS-1036, route oral
Method in brief: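 Male F344/DuCrlCrlj rats (159–167 g; n = 3 per time point) received a single oral dose of [14C]CS-1036 at 5 mg/kg. Blood was taken from the abdominal aorta at 1, 4, 8, 24, 72, 168 and 336 h. Radioactivity was counted by LSC with external-standard efficiency correction. Results were converted to ng equivalent of CS-1036/ml using specific activity and sample volume, and reported as mean + S.D.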

[9] = tested on: Liver; assay: Drug uptake in albino F344/DuCrlCrlj rat liver assessed as ng equivalent of CS-1036 at 5 mg/kg, po after 72 hrs by liquid scintillation counting; assay type: ADME, organism-based; parameters: dose 5 mg/kg, dosed compound name [14C]CS-1036, route oral
[10] = Drug uptake in albino F344/DuCrlCrlj rat brown fat assessed as ng equivalent of CS-1036 at 5 mg/kg, po after 72 hrs by liquid scintillation counting; assay type: ADME, organism-based, Brown adipose tissue; parameters: dose 5 mg/kg, dosed compound name [14C]CS-1036, route oral
[11] = tested on: Aorta; assay: Drug uptake in albino F344/DuCrlCrlj rat aorta assessed as ng equivalent of CS-1036 at 5 mg/kg, po after 336 hrs by liquid scintillation counting; assay type: ADME, organism-based; parameters: dose 5 mg/kg, dosed compound name [14C]CS-1036, route oral
[12] = Drug uptake in albino F344/DuCrlCrlj rat epididymis assessed as ng equivalent of CS-1036 at 5 mg/kg, po after 336 hrs by liquid scintillation counting; assay type: ADME, organism-based; parameters: dose 5 mg/kg, dosed compound name [14C]CS-1036, route oral
[13] = Drug uptake in albino F344/DuCrlCrlj rat urinary bladder assessed as ng equivalent of CS-1036 at 5 mg/kg, po after 336 hrs by liquid scintillation counting; assay type: ADME, organism-based; parameters: dose 5 mg/kg, dosed compound name [14C]CS-1036, route oral
[14] = tested on: Plasma; assay: Drug uptake in albino F344/DuCrlCrlj rat plasma at 10 mg/kg, po after 8 to 72 hrs by liquid scintillation counting; assay type: ADME, organism-based; parameters: dose 10 mg/kg, dosed compound name [14C]CS-1036, route oral
[15] = Drug uptake in albino F344/DuCrlCrlj rat brown fat at 5 mg/kg, po after 24 hrs by liquid scintillation counting; assay type: ADME, organism-based, Brown adipose tissue; parameters: dose 5 mg/kg, dosed compound name [14C]CS-1036, route oral
[16] = tested on: Stomach; assay: Drug uptake in albino F344/DuCrlCrlj rat stomach at 5 mg/kg, po after 24 hrs by liquid scintillation counting; assay type: ADME, organism-based; parameters: dose 5 mg/kg, dosed compound name [14C]CS-1036, route oral
[17] = tested on: Small intestine; assay: Drug uptake in albino F344/DuCrlCrlj rat small intestine assessed as ng equivalent of CS-1036 at 5 mg/kg, po after 72 hrs by liquid scintillation counting; assay type: ADME, organism-based; parameters: dose 5 mg/kg, dosed compound name [14C]CS-1036, route oral
[18] = tested on: Harderian gland; assay: Drug uptake in albino F344/DuCrlCrlj rat harderian gland assessed as ng equivalent of CS-1036 at 5 mg/kg, po after 168 hrs by liquid scintillation counting; assay type: ADME, organism-based; parameters: dose 5 mg/kg, dosed compound name [14C]CS-1036, route oral
[19] = tested on: Heart; assay: Drug uptake in albino F344/DuCrlCrlj rat heart assessed as ng equivalent of CS-1036 at 5 mg/kg, po after 168 hrs by liquid scintillation counting; assay type: ADME, organism-based; parameters: dose 5 mg/kg, dosed compound name [14C]CS-1036, route oral
[20] = tested on: Plasma; assay: Drug uptake in albino F344/DuCrlCrlj rat plasma at 5 mg/kg, po after 72 hrs by liquid scintillation counting; assay type: ADME, organism-based; parameters: dose 5 mg/kg, dosed compound name [14C]CS-1036, route oral
[21] = tested on: Cerebellum; assay: Drug uptake in albino F344/DuCrlCrlj rat cerebellum at 5 mg/kg, po after 72 hrs by liquid scintillation counting; assay type: ADME, organism-based; parameters: dose 5 mg/kg, dosed compound name [14C]CS-1036, route oral
[22] = tested on: Liver; assay: Drug uptake in albino F344/DuCrlCrlj rat liver assessed as ng equivalent of CS-1036 at 5 mg/kg, po after 8 hrs by liquid scintillation counting; assay type: ADME, organism-based; parameters: dose 5 mg/kg, dosed compound name [14C]CS-1036, route oral
[23] = Drug uptake in albino F344/DuCrlCrlj rat mandibular gland at 5 mg/kg, po after 1 hr by liquid scintillation counting; assay type: ADME, organism-based; parameters: dose 5 mg/kg, dosed compound name [14C]CS-1036, route oral
[24] = tested on: Thymus; assay: Drug uptake in albino F344/DuCrlCrlj rat thymus at 5 mg/kg, po after 1 hr by liquid scintillation counting; assay type: ADME, organism-based; parameters: dose 5 mg/kg, dosed compound name [14C]CS-1036, route oral
[25] = tested on: Heart; assay: Drug uptake in albino F344/DuCrlCrlj rat heart assessed as ng equivalent of CS-1036 at 5 mg/kg, po after 336 hrs by liquid scintillation counting; assay type: ADME, organism-based; parameters: dose 5 mg/kg, dosed compound name [14C]CS-1036, route oral
[26] = tested on: Small intestine; assay: Drug uptake in albino F344/DuCrlCrlj rat small intestine at 5 mg/kg, po after 1 hr by liquid scintillation counting; assay type: ADME, organism-based; parameters: dose 5 mg/kg, dosed compound name [14C]CS-1036, route oral
[27] = tested on: Cerebrum; assay: Drug uptake in albino F344/DuCrlCrlj rat cerebrum assessed as ng equivalent of CS-1036 at 5 mg/kg, po after 24 hrs by liquid scintillation counting; assay type: ADME, organism-based; parameters: dose 5 mg/kg, dosed compound name [14C]CS-1036, route oral
Method in brief: (§1)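 Single oral [14C]CS-1036 at 5 mg/kg was given to male rats (159–167 g; n = 3). Cerebrum was collected after aortic bleeding at 1, 4, 8, 24, 72, 168 or 336 h, weighed, and homogenized in 2 volumes of saline. A 0.5 ml aliquot was solubilized in Soluene-350 and counted by LSC with external-standard correction. Results are in ng equivalent/g tissue from specific activity and sample weight.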

[28] = Drug uptake in albino F344/DuCrlCrlj rat thyroid gland at 5 mg/kg, po after 168 hrs by liquid scintillation counting; assay type: ADME, organism-based; parameters: dose 5 mg/kg, dosed compound name [14C]CS-1036, route oral
[29] = tested on: Kidney; assay: Drug uptake in albino F344/DuCrlCrlj rat kidney at 5 mg/kg, po after 168 hrs by liquid scintillation counting; assay type: ADME, organism-based; parameters: dose 5 mg/kg, dosed compound name [14C]CS-1036, route oral
[30] = tested on: Cerebrum; assay: Drug uptake in albino F344/DuCrlCrlj rat cerebrum at 5 mg/kg, po after 336 hrs by liquid scintillation counting; assay type: ADME, organism-based; parameters: dose 5 mg/kg, dosed compound name [14C]CS-1036, route oral; method in brief: as §1
[31] = tested on: Harderian gland; assay: Drug uptake in albino F344/DuCrlCrlj rat harderian gland at 5 mg/kg, po after 336 hrs by liquid scintillation counting; assay type: ADME, organism-based; parameters: dose 5 mg/kg, dosed compound name [14C]CS-1036, route oral
[32] = Drug uptake in albino F344/DuCrlCrlj rat mandibular gland at 5 mg/kg, po after 336 hrs by liquid scintillation counting; assay type: ADME, organism-based; parameters: dose 5 mg/kg, dosed compound name [14C]CS-1036, route oral
[33] = Drug uptake in albino F344/DuCrlCrlj rat brown fat at 5 mg/kg, po after 336 hrs by liquid scintillation counting; assay type: ADME, organism-based, Brown adipose tissue; parameters: dose 5 mg/kg, dosed compound name [14C]CS-1036, route oral
[34] = Drug uptake in albino F344/DuCrlCrlj rat testis at 5 mg/kg, po after 336 hrs by liquid scintillation counting; assay type: ADME, organism-based; parameters: dose 5 mg/kg, dosed compound name [14C]CS-1036, route oral
[35] = tested on: Heart; assay: Drug uptake in albino F344/DuCrlCrlj rat heart assessed as ng equivalent of CS-1036 at 5 mg/kg, po after 24 hrs by liquid scintillation counting; assay type: ADME, organism-based; parameters: dose 5 mg/kg, dosed compound name [14C]CS-1036, route oral

Which Radiolabel recovery [1] does the source give for `C[C@H]1O[C@@H](O[C@H]2[C@H](O)[C@@H](O)[C@@H](O[14C@H]3[14C@H](O)[14CH2]N[14C@@H]3[14CH2]O)O[C@@H]2CO)[C@H](O)[C@@H](O)[C@@H]1O` here?
The Radiolabel recovery was 16 ngequiv/g.

And the Radiolabel recovery [2]?
The Radiolabel recovery was 138 ngequiv/g.

And the Radiolabel recovery [3]?
Its Radiolabel recovery is 383 ngequiv/g.

What about the Radiolabel recovery [4] of the same compound?
The Radiolabel recovery was 23.9 ngequiv/g.

What about the Radiolabel recovery [5] of the same compound?
Its Radiolabel recovery is 43.4 ngequiv/g.

And the Radiolabel recovery [6]?
Its Radiolabel recovery is 66.1 ngequiv/g.

And the Radiolabel recovery [7]?
Its Radiolabel recovery is 12.7 ngequiv/ml.

And the Radiolabel recovery [8]?
The Radiolabel recovery was 9.5 ngequiv/ml.

What about the Radiolabel recovery [9] of the same compound?
Its Radiolabel recovery is 629 ngequiv/g.

What about the Radiolabel recovery [10] of the same compound?
The Radiolabel recovery was 136 ngequiv/g.

And the Radiolabel recovery [11]?
Its Radiolabel recovery is 10.8 ngequiv/g.

And the Radiolabel recovery [12]?
The Radiolabel recovery was 3.3 ngequiv/g.

What about the Radiolabel recovery [13] of the same compound?
Its Radiolabel recovery is 5.5 ngequiv/g.

What about the Drug uptake [14] of the same compound?
The Drug uptake was “Active”.

What about the Radiolabel recovery [15] of the same compound?
Its Radiolabel recovery is 200 ngequiv/g.

And the Radiolabel recovery [16]?
The Radiolabel recovery was 118 ngequiv/g.

And the Radiolabel recovery [17]?
Its Radiolabel recovery is 16.2 ngequiv/g.

What about the Radiolabel recovery [18] of the same compound?
The Radiolabel recovery was 9 ngequiv/g.

What about the Radiolabel recovery [19] of the same compound?
The Radiolabel recovery was 5.9 ngequiv/g.

What about the Radiolabel recovery [20] of the same compound?
The Radiolabel recovery was 14.5 ngequiv/ml.

And the Radiolabel recovery [21]?
The Radiolabel recovery was 9.8 ngequiv/g.

And the Radiolabel recovery [22]?
Its Radiolabel recovery is 116 ngequiv/g.

And the Radiolabel recovery [23]?
Its Radiolabel recovery is 43.4 ngequiv/g.

And the Radiolabel recovery [24]?
Its Radiolabel recovery is 23.2 ngequiv/g.

And the Radiolabel recovery [25]?
The Radiolabel recovery was 3.63 ngequiv/g.

What about the Radiolabel recovery [26] of the same compound?
Its Radiolabel recovery is 52100 ngequiv/g.

And the Radiolabel recovery [27]?
The Radiolabel recovery was 1.5 ngequiv/g.

What about the Radiolabel recovery [28] of the same compound?
Its Radiolabel recovery is 33.7 ngequiv/g.

And the Radiolabel recovery [29]?
The Radiolabel recovery was 27 ngequiv/g.

And the Radiolabel recovery [30]?
The Radiolabel recovery was 4.88 ngequiv/g.

What about the Radiolabel recovery [31] of the same compound?
Its Radiolabel recovery is 5.08 ngequiv/g.

What about the Radiolabel recovery [32] of the same compound?
Its Radiolabel recovery is 8.58 ngequiv/g.

And the Radiolabel recovery [33]?
Its Radiolabel recovery is 54.3 ngequiv/g.

And the Radiolabel recovery [34]?
The Radiolabel recovery was 6.02 ngequiv/g.

What about the Radiolabel recovery [35] of the same compound?
Its Radiolabel recovery is 4.4 ngequiv/g.
